How the values were obtained:
Escherichia coli [1] = experiment: Inhibition of Escherichia coli MetAP at 25 uM after 20 mins by HPLC analysis
Summary of the method: (§1)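 Endpoint assay. Enzyme (50 nM) was preincubated with 25 μM compound for 20 min at 37 °C in 50 mM Tris pH 7.5, 100 mM NaCl, 100 μM CoCl2, 0.075% BSA. MGMM substrate (400 μM) was then added for 15 min (human MetAP-1) or 20 min (E. coli MetAP). Reactions were stopped with TFA. GMM product was quantified by RP-HPLC, UV 214 nm. Triplicate.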

[2] = molecular target: Methionine aminopeptidase 1 (Homo sapiens) (UniProt P53582); experiment: Inhibition of human MetAP at 25 uM after 20 mins by HPLC analysis; summary of the method: as §1
Escherichia coli [3] = experiment: Inhibition of wild-type Escherichia coli MurA compound preincubated for 10 mins before substrate addition at 25 uM measured after 15 mins by LC-MS method
Escherichia coli [4] = experiment: Inhibition of wild-type Escherichia coli MurB compound preincubated for 10 mins before substrate addition at 25 uM measured after 15 mins by LC-MS method
Summary of the method: (§2)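 E. coli wild-type enzyme (4 nM) was preincubated with 25 μM compound for 10 min at 37 °C. Enzymatically generated nucleotide-sugar substrate (~200 μM) plus ATP (~200 μM), or NADPH 200 μM for MurB, was added for 10 min. Reactions were started with amino-acid cosubstrate (MurC–F) or EP-UNAG (MurB), run 15 min at 37 °C, and quenched with formic acid. Product was measured by negative-ESI LC-MS EIC peak area. MgCl2: MurC 10, MurD/E 2, MurF 5 mM; MurB had 5 mM KCl. All in 50 mM NH4HCO3, 0.07% BSA, 1% DMSO; triplicate.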

Escherichia coli [5] = experiment: Inhibition of wild-type Escherichia coli MurC compound preincubated for 10 mins before substrate addition at 25 uM measured after 15 mins by LC-MS method; summary of the method: as §2
Escherichia coli [6] = experiment: Inhibition of wild-type Escherichia coli MurD compound preincubated for 10 mins before substrate addition at 25 uM measured after 15 mins by LC-MS method; summary of the method: as §2
Escherichia coli [7] = experiment: Inhibition of wild-type Escherichia coli MurE compound preincubated for 10 mins before substrate addition at 25 uM measured after 15 mins by LC-MS method; summary of the method: as §2
Escherichia coli [8] = experiment: Inhibition of wild-type Escherichia coli MurF compound preincubated for 10 mins before substrate addition at 25 uM measured after 15 mins by LC-MS method; summary of the method: as §2
[9] = GSH reactivity of the compound assessed as adducts formation by RP-HPLC analysis
Summary of the method: (§3)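 Fresh aqueous glutathione (10 mM solution) was added to 50 mM Tris-maleate buffer, pH 7.5. The reaction was started with compound from 10 mM DMSO stock (final 250 μM). Mixtures were followed by reversed-phase HPLC on an ODS column with a gradient to 100% B; rate constants are given in l·mol⁻¹·s⁻¹.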

[10] = GSH reactivity of the compound assessed as half life by RP-HPLC analysis
[11] = molecular target: Genome polyprotein (dengue virus type 2) (UniProt P12823); experiment: Inhibition of Dengue virus serotype 2 NS2B-NS3 protease at 50 uM
[12] = molecular target: Genome polyprotein (West Nile virus) (UniProt P06935); experiment: Inhibition of West Nile virus NS2B-NS3 protease at 50 uM
Prothrombin (Bos taurus) = Prothrombin (Bos taurus) (UniProt P00735); experiment: Inhibition of Bovine thrombin using Boc-Val-Pro-Arg-AMC as substrate compound preincubated at 25 uM for 15 mins by fluorescence assay
Summary of the method: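 Bovine thrombin (final 10 nM) was preincubated 15 min with 25 μM compound in 50 mM Tris-HCl pH 7.5, 150 mM NaCl, 0.05% Tween 20. The reaction was started with Boc-Val-Pro-Arg-AMC (50 μM final). Fluorescence (ex 355/em 460 nm) was monitored continuously for 10 min; activity taken as slope (RFU/s). Triplicate.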

[13] = GSH reactivity of the compound assessed as adducts formation meaured over 3 hrs by RP-HPLC analysis; summary of the method: as §3
HeLa = experiment: Cytotoxicity against human HeLa cells assessed as reduction in cell viability after 24 hrs by CellTiter-Blue assay; assay type: cell-based
Summary of the method: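 HeLa cells seeded in triplicate at 5×10^3 cells/well and grown 24 h at 37 °C/5% CO2. Compounds at varying concentrations were added as a 2x stock in phenol-red-free DMEM with FBS, penicillin/streptomycin, sodium pyruvate and L-glutamine, then left 24 h. Medium was replaced with CellTiter-Blue medium for 3 h. A570/A610 was read after background subtraction, as % of untreated controls; EC50 derived.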

Chain of Genome polyprotein (West Nile virus) (P06935 whole entry): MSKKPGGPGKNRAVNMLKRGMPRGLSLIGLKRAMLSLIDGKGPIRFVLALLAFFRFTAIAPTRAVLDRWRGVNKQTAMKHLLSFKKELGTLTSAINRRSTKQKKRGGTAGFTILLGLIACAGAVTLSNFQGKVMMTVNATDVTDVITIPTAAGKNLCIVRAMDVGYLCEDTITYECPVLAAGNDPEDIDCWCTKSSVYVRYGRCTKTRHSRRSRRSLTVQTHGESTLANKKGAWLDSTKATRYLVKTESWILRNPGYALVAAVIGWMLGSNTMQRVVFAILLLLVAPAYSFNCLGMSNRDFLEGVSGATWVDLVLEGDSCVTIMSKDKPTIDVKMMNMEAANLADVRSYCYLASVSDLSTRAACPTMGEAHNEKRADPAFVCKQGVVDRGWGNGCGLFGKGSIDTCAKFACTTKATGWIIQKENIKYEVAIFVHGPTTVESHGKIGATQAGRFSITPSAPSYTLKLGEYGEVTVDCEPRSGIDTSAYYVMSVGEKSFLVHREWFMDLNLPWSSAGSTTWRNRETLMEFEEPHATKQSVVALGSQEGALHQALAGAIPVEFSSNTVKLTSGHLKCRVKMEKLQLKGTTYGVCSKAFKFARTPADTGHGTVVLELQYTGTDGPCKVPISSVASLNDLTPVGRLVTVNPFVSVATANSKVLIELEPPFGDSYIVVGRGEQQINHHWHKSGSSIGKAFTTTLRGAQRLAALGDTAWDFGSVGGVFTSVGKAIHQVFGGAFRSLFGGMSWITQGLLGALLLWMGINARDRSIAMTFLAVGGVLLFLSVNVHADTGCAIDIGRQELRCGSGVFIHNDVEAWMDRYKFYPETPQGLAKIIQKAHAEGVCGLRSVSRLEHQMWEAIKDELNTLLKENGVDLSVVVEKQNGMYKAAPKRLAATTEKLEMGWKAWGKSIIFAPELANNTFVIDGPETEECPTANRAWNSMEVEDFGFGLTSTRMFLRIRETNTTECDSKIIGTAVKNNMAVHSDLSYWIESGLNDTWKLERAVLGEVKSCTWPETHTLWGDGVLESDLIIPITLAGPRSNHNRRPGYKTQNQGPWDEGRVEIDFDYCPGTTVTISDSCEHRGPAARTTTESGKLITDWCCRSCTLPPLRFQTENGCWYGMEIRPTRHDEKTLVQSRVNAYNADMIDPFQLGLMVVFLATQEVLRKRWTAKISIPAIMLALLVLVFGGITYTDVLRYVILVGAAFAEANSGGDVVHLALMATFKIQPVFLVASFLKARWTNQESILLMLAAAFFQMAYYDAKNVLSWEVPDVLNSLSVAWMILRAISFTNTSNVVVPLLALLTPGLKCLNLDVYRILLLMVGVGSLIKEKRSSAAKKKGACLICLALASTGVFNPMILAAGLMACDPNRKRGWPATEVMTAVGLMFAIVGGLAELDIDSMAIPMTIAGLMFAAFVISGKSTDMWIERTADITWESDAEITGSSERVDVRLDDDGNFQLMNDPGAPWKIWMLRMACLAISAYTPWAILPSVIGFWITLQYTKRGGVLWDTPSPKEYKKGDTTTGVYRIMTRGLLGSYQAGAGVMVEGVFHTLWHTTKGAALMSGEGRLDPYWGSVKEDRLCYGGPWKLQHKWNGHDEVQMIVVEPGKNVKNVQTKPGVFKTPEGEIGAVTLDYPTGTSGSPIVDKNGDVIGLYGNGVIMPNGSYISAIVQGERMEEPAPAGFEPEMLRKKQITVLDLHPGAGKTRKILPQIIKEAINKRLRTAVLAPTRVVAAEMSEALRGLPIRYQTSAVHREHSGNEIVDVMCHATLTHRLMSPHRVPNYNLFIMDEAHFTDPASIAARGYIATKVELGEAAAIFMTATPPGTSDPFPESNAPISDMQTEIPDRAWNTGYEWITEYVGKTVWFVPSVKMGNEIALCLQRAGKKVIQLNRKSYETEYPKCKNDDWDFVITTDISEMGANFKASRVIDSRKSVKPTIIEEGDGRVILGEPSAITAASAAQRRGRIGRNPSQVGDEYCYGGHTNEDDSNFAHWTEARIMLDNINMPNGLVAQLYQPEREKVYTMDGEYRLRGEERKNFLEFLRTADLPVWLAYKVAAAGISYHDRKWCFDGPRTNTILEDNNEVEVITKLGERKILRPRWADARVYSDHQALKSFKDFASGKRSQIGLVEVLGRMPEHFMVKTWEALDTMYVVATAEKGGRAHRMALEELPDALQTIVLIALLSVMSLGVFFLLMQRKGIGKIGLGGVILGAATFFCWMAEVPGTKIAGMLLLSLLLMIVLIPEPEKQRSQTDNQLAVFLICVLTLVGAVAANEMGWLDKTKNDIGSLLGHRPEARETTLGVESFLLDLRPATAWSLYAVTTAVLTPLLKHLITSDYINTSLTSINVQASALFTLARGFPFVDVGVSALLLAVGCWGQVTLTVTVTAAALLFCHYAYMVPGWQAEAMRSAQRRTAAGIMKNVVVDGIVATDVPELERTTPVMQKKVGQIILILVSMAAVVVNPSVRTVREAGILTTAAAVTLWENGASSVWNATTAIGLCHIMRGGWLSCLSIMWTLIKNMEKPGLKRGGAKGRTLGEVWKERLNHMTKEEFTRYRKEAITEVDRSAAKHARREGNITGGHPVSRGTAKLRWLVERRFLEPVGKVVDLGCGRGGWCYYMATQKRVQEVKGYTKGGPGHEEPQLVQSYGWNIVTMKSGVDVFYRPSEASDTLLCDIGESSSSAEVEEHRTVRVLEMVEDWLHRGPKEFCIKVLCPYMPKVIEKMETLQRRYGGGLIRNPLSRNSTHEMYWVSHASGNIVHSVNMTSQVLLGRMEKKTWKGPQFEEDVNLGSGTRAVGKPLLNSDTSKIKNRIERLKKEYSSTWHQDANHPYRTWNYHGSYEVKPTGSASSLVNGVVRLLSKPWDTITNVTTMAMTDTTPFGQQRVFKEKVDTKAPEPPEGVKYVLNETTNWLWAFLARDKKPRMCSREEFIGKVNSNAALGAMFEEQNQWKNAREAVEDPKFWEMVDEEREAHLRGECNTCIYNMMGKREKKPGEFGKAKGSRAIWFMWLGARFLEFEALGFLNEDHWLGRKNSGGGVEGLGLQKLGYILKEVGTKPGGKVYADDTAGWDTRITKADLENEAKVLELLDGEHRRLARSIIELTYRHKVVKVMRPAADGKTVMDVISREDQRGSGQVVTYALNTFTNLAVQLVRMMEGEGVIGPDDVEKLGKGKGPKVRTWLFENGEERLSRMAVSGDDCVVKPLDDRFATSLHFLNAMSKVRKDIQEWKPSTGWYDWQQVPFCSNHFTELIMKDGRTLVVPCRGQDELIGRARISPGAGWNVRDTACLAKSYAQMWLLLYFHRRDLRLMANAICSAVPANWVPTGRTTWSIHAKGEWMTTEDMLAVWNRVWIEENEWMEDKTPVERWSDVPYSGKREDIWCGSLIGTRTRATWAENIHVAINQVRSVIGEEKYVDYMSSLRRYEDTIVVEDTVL

| SMILES | inhibition (Escherichia coli [1]) [%] | inhibition [2] [%] | inhibition (Escherichia coli [3]) [%] | inhibition (Escherichia coli [4]) [%] | inhibition (Escherichia coli [5]) [%] | inhibition (Escherichia coli [6]) [%] | inhibition (Escherichia coli [7]) [%] | inhibition (Escherichia coli [8]) [%] | Activity [9] [L/mol/s] | T1/2 [10] [h] | inhibition [11] [%] | inhibition [12] [%] | inhibition (Prothrombin (Bos taurus)) [%] | Activity [13] [%] | EC50 (HeLa) [µM] |
| --- | --- | --- | --- | --- | --- | --- | --- | --- | --- | --- | --- | --- | --- | --- | --- |
| O=C(NCCc1ccccc1)C1CC(Br)=NO1 (stereo unspecified) | < 15 | < 15 | < 15 | 16 | < 15 | 18 | 23 | < 15 | < 0.1 | > 200 | < 15 | < 15 | < 15 |  |  |
| C=CC(=O)Nc1ccc(OC)cc1 | < 15 | < 15 | < 15 | < 15 | < 15 | < 15 | < 15 | < 15 | < 0.1 |  | < 15 | < 15 | < 15 | < 5 |  |
| C=CC(=O)Nc1ccc([N+](=O)[O-])cc1 | < 15 | < 15 | < 15 | < 15 | < 15 | < 15 | < 15 | < 15 | < 0.1 |  | < 15 | < 15 | < 15 | < 5 |  |
| C=CC(=O)NC(CCCC)C(=O)OC (stereo unspecified) | < 15 | < 15 | < 15 | < 15 | < 15 | < 15 | < 15 | < 15 | < 0.1 |  | < 15 | < 15 | < 15 | < 5 |  |
| C=CC(=O)Nc1ccc(C)cc1 | < 15 | < 15 | < 15 | < 15 | < 15 | < 15 | < 15 | < 15 | < 0.1 |  | < 15 | < 15 | < 15 | < 5 |  |
| Cc1ccc(NC(=O)C2CC(Br)=NO2)cc1 (stereo unspecified) | 19 | < 15 | < 15 | < 15 | < 15 | < 15 | < 15 | < 15 | < 0.1 | > 200 | < 15 | 22 | < 15 |  |  |
| C=CC(=O)NCc1ccccc1 | < 15 | < 15 | < 15 | < 15 | < 15 | < 15 | < 15 | < 15 | < 0.1 |  | < 15 | < 15 | < 15 | < 5 |  |
| C=CC(=O)NCCc1ccccc1 | < 15 | < 15 | < 15 | < 15 | < 15 | < 15 | < 15 | < 15 | < 0.1 |  | < 15 | < 15 | < 15 | < 5 |  |
| C=CC(=O)Nc1ccc(F)cc1 | < 15 | < 15 | < 15 | < 15 | < 15 | < 15 | < 15 | < 15 | < 0.1 |  | < 15 | < 15 | < 15 | < 5 |  |
| C=CC(=O)NCCCC | < 15 | 20 | < 15 | < 15 | < 15 | < 15 | < 15 | < 15 | < 0.1 |  | < 15 | < 15 | < 15 | < 5 | > 100 |

— ChEMBL document CHEMBL3352149, “Promiscuity and selectivity in covalent enzyme inhibition: a systematic study of electrophilic fragments” (J Med Chem, 2014)
